# Results: ChEMBL document CHEMBL4382285, “Discovery of Novel Retigabine Derivatives as Potent KCNQ4 and KCNQ5 Channel Agonists with Improved Specificity” (ACS Med Chem Lett, 2019)
# Tests used:
# Assay type in all cases: cell-based
# [1] = target: T1, Potassium voltage-gated channel subfamily KQT member 3 (Rattus norvegicus) (UniProt O88944); test: Activity at rat KCNQ3 expressed in CHOK1 cells assessed as ratio of amplitude of outward current in presence of test compound to amplitude of outward current in absence of test compound at 10 uM at -10 mV by whole cell patch clamp assay
# T1 sequence (whole entry): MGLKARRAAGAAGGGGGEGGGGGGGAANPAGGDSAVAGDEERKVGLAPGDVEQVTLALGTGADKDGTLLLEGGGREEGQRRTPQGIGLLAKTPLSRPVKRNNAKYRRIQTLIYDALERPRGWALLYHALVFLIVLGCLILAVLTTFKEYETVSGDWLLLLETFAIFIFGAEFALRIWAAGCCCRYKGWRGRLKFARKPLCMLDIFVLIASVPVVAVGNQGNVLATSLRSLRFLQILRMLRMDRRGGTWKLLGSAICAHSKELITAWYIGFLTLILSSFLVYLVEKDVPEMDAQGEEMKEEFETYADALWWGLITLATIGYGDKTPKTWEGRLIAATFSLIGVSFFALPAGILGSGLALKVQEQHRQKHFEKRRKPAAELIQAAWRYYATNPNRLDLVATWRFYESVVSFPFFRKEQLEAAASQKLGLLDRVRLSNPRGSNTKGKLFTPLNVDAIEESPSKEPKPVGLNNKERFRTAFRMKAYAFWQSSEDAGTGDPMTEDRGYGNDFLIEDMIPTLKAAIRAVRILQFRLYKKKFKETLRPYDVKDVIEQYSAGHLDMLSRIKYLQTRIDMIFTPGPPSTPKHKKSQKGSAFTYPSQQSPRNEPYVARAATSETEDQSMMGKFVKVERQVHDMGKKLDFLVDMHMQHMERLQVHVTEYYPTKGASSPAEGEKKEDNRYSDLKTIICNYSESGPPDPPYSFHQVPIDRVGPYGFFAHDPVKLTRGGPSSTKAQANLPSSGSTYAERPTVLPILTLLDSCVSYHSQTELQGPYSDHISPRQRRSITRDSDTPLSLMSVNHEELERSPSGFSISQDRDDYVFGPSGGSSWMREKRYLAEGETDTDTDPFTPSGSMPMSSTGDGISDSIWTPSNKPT
# Outline: (§1)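 CHO-K1 cells individually transfected with a single KCNQ subtype; whole-cell voltage clamp. Held at −80 mV, stepped from −90 to +60 mV in 10 mV increments (1500 ms), then to −120 mV for 500 ms. Outward current at −10 or +60 mV measured before (I0) and after (I) 10 μM compound; I/I0 >1 counts as activation. More than four cells per compound.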
# [2] = target: T1, Potassium voltage-gated channel subfamily KQT member 3 (Rattus norvegicus); test: Activity at rat KCNQ3 expressed in CHOK1 cells assessed as ratio of amplitude of outward current in presence of test compound to amplitude of outward current in absence of test compound at 10 uM at +60 mV by whole cell patch clamp assay; outline: as §1
# [3] = target: Potassium voltage-gated channel subfamily KQT member 5 (Homo sapiens, UniProt Q9NR82); test: Activity at human KCNQ5 expressed in CHOK1 cells assessed as ratio of amplitude of outward current in presence of test compound to amplitude of outward current in absence of test compound at 10 uM at -10 mV by whole cell patch clamp assay
# Potassium voltage-gated channel subfamily KQT member 5, sequence (Q9NR82 whole entry): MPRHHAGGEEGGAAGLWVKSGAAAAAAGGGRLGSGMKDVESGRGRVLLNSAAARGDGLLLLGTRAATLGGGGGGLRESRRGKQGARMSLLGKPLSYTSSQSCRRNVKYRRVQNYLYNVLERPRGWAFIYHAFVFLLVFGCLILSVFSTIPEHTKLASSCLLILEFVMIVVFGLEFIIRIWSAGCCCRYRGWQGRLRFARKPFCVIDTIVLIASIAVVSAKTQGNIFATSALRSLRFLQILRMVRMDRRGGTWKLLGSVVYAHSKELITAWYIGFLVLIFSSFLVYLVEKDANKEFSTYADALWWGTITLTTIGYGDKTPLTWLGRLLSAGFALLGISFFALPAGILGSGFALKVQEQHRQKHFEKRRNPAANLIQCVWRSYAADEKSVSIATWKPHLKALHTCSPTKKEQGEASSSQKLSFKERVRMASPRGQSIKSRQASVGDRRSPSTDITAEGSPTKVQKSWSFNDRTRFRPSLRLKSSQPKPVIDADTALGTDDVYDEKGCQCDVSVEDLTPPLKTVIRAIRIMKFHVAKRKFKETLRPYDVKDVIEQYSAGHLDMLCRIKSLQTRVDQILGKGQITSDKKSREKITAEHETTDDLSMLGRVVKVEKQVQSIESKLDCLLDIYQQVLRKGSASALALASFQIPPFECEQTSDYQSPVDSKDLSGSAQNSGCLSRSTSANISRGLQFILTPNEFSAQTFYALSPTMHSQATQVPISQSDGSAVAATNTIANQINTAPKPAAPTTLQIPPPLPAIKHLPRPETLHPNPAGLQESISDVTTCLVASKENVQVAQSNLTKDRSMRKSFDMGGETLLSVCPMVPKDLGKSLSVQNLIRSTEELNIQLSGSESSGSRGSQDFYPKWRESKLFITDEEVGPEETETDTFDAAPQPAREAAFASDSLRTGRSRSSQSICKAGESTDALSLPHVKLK
# Outline: (§2)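 CHO-K1 cells expressing the channel, whole-cell voltage clamp, compound at 10 μM. Read-out is the outward current ratio I/I0 with and without compound, taken at −10 mV. I/I0 > 1 counts as activation and < 1 as inhibition. More than four cells per compound.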
# [4] = target: Potassium voltage-gated channel subfamily KQT member 2 (Rattus norvegicus) (UniProt O88943); test: Activity at rat KCNQ2 expressed in CHOK1 cells assessed as ratio of amplitude of outward current in presence of test compound to amplitude of outward current in absence of test compound at 10 uM at -10 mV by whole cell patch clamp assay; outline: as §2
# Potassium voltage-gated channel subfamily KQT member 2 (Rattus norvegicus), sequence (O88943 whole entry): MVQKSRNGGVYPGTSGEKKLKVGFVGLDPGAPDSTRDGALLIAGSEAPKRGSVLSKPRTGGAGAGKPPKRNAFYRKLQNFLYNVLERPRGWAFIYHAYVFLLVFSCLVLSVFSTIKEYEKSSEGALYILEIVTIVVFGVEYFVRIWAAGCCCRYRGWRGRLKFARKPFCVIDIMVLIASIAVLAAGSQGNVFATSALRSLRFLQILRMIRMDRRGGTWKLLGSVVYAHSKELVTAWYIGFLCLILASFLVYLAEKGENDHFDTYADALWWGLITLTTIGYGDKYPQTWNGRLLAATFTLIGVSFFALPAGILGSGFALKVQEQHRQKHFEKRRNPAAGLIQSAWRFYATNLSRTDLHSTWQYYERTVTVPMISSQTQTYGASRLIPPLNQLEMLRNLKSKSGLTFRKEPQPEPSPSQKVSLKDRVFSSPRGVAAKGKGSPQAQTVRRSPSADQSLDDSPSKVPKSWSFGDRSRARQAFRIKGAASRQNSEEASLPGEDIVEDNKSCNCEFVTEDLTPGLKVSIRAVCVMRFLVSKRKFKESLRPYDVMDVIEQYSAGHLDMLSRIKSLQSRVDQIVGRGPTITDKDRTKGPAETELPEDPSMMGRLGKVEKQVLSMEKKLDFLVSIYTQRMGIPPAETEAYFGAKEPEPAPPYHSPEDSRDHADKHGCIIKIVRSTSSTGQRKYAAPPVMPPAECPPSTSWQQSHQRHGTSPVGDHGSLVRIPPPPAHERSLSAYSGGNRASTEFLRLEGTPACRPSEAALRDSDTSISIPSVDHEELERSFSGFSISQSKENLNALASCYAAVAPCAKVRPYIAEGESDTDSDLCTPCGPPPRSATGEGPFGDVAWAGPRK
# [5] = target: T2, Potassium voltage-gated channel subfamily KQT member 4 (Homo sapiens) (UniProt P56696); test: Activity at human KCNQ4 expressed in CHOK1 cells assessed as ratio of amplitude of outward current in presence of test compound to amplitude of outward current in absence of test compound at 10 uM at -10 mV by whole cell patch clamp assay; outline: as §2
# T2 sequence (whole entry): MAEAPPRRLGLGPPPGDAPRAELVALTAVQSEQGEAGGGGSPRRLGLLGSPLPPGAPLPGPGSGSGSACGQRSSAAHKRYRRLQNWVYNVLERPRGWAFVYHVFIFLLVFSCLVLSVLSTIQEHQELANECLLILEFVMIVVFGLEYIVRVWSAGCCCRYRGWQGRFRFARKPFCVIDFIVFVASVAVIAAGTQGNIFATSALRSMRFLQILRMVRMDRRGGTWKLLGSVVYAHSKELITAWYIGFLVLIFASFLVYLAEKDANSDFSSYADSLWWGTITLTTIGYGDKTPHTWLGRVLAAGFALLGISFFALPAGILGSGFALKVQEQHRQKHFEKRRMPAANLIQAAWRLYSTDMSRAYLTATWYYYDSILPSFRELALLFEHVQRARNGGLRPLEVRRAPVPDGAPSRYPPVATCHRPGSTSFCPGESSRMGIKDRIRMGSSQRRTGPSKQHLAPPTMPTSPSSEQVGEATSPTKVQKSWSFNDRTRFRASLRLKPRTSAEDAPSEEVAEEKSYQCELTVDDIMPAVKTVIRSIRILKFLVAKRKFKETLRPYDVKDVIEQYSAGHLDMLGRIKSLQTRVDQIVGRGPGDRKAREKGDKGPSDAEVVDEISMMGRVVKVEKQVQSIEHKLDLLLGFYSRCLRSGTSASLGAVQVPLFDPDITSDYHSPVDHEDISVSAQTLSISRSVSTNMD
smiles,measurement,setting,value
C#CCN(Cc1ccc(F)cc1)c1ccc(NC(=O)OCC)c(NC(=O)OCC)c1,Ratio,[1],1.6
same,Ratio,[2],1.7
same,Ratio,[3],3.2
same,Ratio,[4],0.94
same,Ratio,[5],5.68
